One assay deals with protein-free HJ DNA. Put plainly: Non-competitive HJ band shift. It is filed as binding.
For another assay, the system named is E. coli MG1655 cells. The experiment in a line: Bacterial TUNEL assay. It is filed as cell-based. To be noted: highest concentration tested, 1.5 hours. The essentials:
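E. coli MG1655 grown as for MIC testing: overnight culture diluted 1:100 in Mueller Hinton broth, grown to OD600 0.08–0.1, then exposed to peptide for 1.5 h. Cells pelleted and resuspended in 1× PBS. TdT labels 3′-OH ends with fluorescein-dUTP; TOTO-3 counterstains DNA. Flow cytometry (488 nm FITC, 633 nm APC; 50,000 events). TUNEL-positive expressed as fraction of TOTO-3-positive cells, normalized to DMSO-treated cells.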

In the case of WRWYGGYWRW, in the assay with protein-free HJ DNA, the “shift of protein-free HJ DNA in EMSA (specific shift)” value (“shift of protein-free HJ DNA in EMSA” below) is given as “Neither WRWYGGYWRW nor WYCRGGRCYW caused specific shifts at low peptide concentrations”.
On to WRWYCR, for which the TUNEL-positive cells in the assay on E. coli MG1655 cells worked out at 75.6 ± 2.2%.
On to WYCRGGRCYW, for which the “shift of protein-free HJ DNA in EMSA” value with protein-free HJ DNA is recorded as “Neither WRWYGGYWRW nor WYCRGGRCYW caused specific shifts at low peptide concentrations”.
With KWWRGGRWWK, the “shift of protein-free HJ DNA in EMSA” value with protein-free HJ DNA is given as “caused a change in the mobility of protein-free HJ DNA similar to shifts seen with (WRWYCR)2”.
